Data on 71 compounds can be found in ChEMBL document CHEMBL4513216, “Probing the Open Global Health Chemical Diversity Library for Multistage-Active Starting Points for Next-Generation Antimalarials” (ACS Infect Dis, 2020).

A short description of this data set: Toxicity liver stage against HepG2, at 10uM. The class given is cell-based. Further details: test concentration 10 uM, cell line HepG2-A16-CD81EGFP. The conditions noted are these: human, HepG2-A16-CD81EGFP cells; read-out: INHIBITION
In a few lines: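 Uninfected HepG2-A16-CD81EGFP cells, 3 × 10^3 per well, 1536-well, plated on prespotted compound at 10 μM final, parasite-free screening media added to match infected plates; puromycin 10 μM positive, DMSO 0.5% negative; run in parallel with 48 h PbLuc assay at 37 °C, 5% CO2; viability by CellTiter-Glo luminescence, normalized to controls.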
`C=C(Cl)CN1CCC(C(=O)c2cc(F)ccc2F)CC1`: the cytotoxicity at 10 µM is -7.26%.

Take `CCCc1noc(CCC(=O)N2CCCC2c2ccsc2)n1` (stereo unspecified): the cytotoxicity at 10 µM is -11%.

`O=C1CSC(c2ccc3c(c2)OCO3)c2cn[nH]c2N1` (stereo unspecified): the cytotoxicity at 10 µM was 4.29%.

With `CCCS(=O)(=O)NC(=O)c1ccc(CC)o1`, the cytotoxicity at 10 µM is -8.37%.

`CC(=O)N(C)c1nc(CN2CCCCC2Cn2cncn2)cs1` (stereo unspecified): the cytotoxicity at 10 µM is -5.79%.

For `Cc1noc(-c2ccnc(N3CCC(CN4CCOCC4)CC3)c2)n1`, the cytotoxicity at 10 µM was -2.11%.

With `Cc1ccc(CN2C[C@@H]3CN(CC4CCOCC4)CCO[C@@H]3C2)s1`, the cytotoxicity at 10 µM was -12.7%.

For `CC(C(N)=O)N1CCN(c2ncc(Cl)cn2)CC1` (stereo unspecified), the cytotoxicity at 10 µM is -1.26%.

In the case of `CN1CSC[C@H]1C(=O)N1CCN(Cc2cccc(Cl)c2)CC1`, the cytotoxicity at 10 µM was -4.28%.

On to `COc1cccc(CNC2CCc3ccc(C)cc32)n1` (stereo unspecified), for which the cytotoxicity at 10 µM is 4.37%.

As to `Cc1ccc(CNC(=O)c2ccc(CNS(C)(=O)=O)o2)cc1F`, the cytotoxicity at 10 µM was found to be 15.2%.

As to `CSc1ccc(-c2cc(CN)nc3ccnn23)cc1`, the cytotoxicity at 10 µM is -7.5%.

Take `CCS(=O)(=O)N1C[C@@H](O)[C@H](Oc2cccc(F)c2)C1`: the cytotoxicity at 10 µM was -3.65%.

For the compound `CC(C)=CCN1CCN(CCCc2ccccc2)[C@H]2CS(=O)(=O)C[C@H]21`, the cytotoxicity at 10 µM was -1.06%.

On to `COc1ncc(C2(O)CCN(Cc3cc(F)ccc3F)CC2)c(OC)n1`, for which the cytotoxicity at 10 µM is -16.1%.

For `CCc1ccc(C(N)c2cccc(S(C)(=O)=O)c2)cc1` (stereo unspecified), the cytotoxicity at 10 µM was -10.9%.

As for `O=C(Cc1ccco1)N1C[C@H]2CCC[C@@]2(COCc2cccnc2)C1`, the cytotoxicity at 10 µM is -115%.

Take `Cc1cnc(C(NC(=O)NCC2(CO)CC2)C2CC2)s1` (stereo unspecified): the cytotoxicity at 10 µM stood at 1.8%.

`CCOCC1CN(Cc2ccco2)Cc2ccnn2C1` (stereo unspecified): the cytotoxicity at 10 µM was -149%.

Take `CC(C)C(NC(=O)C1CC1)c1cc(O)nc(-c2cccnc2)n1` (stereo unspecified): the cytotoxicity at 10 µM amounted to 5.18%.

For the compound `O=C(Nc1cc(CSCCO)ccn1)c1cc2ccccc2[nH]1`, the cytotoxicity at 10 µM was 17.3%.

For the compound `O=C(C1CCCc2[nH]ncc21)N1CCCC1` (stereo unspecified), the cytotoxicity at 10 µM came to 8.53%.

Take `O=C(NC1CC1)c1cccc(Oc2ccc3nncn3n2)c1`: the cytotoxicity at 10 µM is -5.29%.

Regarding `Cc1nc(C)n(CC2CCCN(CCNC(=O)OC(C)(C)C)C2)n1` (stereo unspecified), the cytotoxicity at 10 µM came to 1.08%.

As for `Cn1cc(CN(C(=O)C2COc3ccccc3C2)C2CC2)cn1` (stereo unspecified), the cytotoxicity at 10 µM came to 1.81%.

In the case of `CC(C)CN(C)S(=O)(=O)c1ccc(Cl)cc1C#N`, the cytotoxicity at 10 µM is -47.2%.

Turning to `Cc1ncsc1CCN(C)C(=O)c1ccc(CN2CCCCC2)cc1`, the cytotoxicity at 10 µM was -4.38%.

As to `Cc1nc(O)cc(C2CCCN(C(=O)c3cccc(N(C)C)c3)C2)n1` (stereo unspecified), the cytotoxicity at 10 µM was -6.47%.

Consider `Cn1cc(I)c(C(=O)NCCCn2cc(Br)cn2)n1`, for which the cytotoxicity at 10 µM is 6.54%.

With `N#Cc1ncn(CCS(=O)(=O)c2ccc(Br)cc2)n1`, the cytotoxicity at 10 µM is -17.2%.

Take `CC(C)CN1C(=O)C2(CCN(Cc3nccs3)C2)c2ccccc21` (stereo unspecified): the cytotoxicity at 10 µM came out at 0.371%.

As for `CCOc1cccc(C(=O)N2CCN(c3nccc(OC)n3)CC2)c1`, the cytotoxicity at 10 µM was 5.41%.

On to `COc1cccc(C(=O)NCC(O)c2cccs2)c1` (stereo unspecified), for which the cytotoxicity at 10 µM is -22.4%.

Regarding `Cn1cccc1C(=O)N1CCC2(CCCN(CC3CCC3)C2=O)C1` (stereo unspecified), the cytotoxicity at 10 µM was -2.6%.

Turning to `CC(C)N(C)Cc1ncn2c1CN(S(=O)(=O)c1cccs1)CCC2`, the cytotoxicity at 10 µM stood at 3.62%.

Regarding `Cc1nc(N2CCN(S(C)(=O)=O)CC2)cc(-n2cnc(C)c2C)n1`, the cytotoxicity at 10 µM is -5.83%.

As to `O=C(NCCNc1ncccn1)NCCSC(F)(F)F`, the cytotoxicity at 10 µM worked out at 5.81%.

On to `CC(=O)N1C[C@H]2CNC[C@@]2(C(=O)NCCCOc2cccnc2)C1`, for which the cytotoxicity at 10 µM was -7.52%.

For `O=C(c1ccno1)N1CCOC[C@H](Oc2ccc(C(F)(F)F)cc2)C1`, the cytotoxicity at 10 µM was 1.48%.

`Cn1cc(N2CCC3(CCCN(Cc4ccc(F)cc4)C3)C2=O)cn1` (stereo unspecified): the cytotoxicity at 10 µM is -73.4%.

For `COC(=O)CNC(=O)c1sccc1N(C)S(=O)(=O)c1ccc(Cl)cc1`, the cytotoxicity at 10 µM is -15.4%.

For the compound `CC1CCN(C(=O)CCN2Cc3ccccc3C[C@H]2C(N)=O)C1` (stereo partly specified), the cytotoxicity at 10 µM was -3.11%.

`Cc1nc(C)n(CC2CN(Cc3cccc(C#N)c3)CCO2)n1` (stereo unspecified): the cytotoxicity at 10 µM was -10.3%.

As to `COc1cccc(C(=O)NCc2ccccc2S(=O)(=O)N(C)CCO)c1`, the cytotoxicity at 10 µM is -4.73%.

In the case of `CNC(=O)c1cc2c(nc1NCC(C)C)CCN(CC1CC1)CC2`, the cytotoxicity at 10 µM is -158%.

Turning to `COCCC1CCCCN1Cc1nc(Cc2cccc(F)c2)no1` (stereo unspecified), the cytotoxicity at 10 µM was -142%.

For the compound `COCCn1cc(NC(=O)NCC2CCN(c3ccccc3)C2)cn1` (stereo unspecified), the cytotoxicity at 10 µM stood at 2.21%.

`Cc1c[nH]c(CN(C)C(=O)c2cccc(CCC(C)(C)O)c2)n1`: the cytotoxicity at 10 µM is -6.85%.

For `CN(C)CC(=O)N1CCC2(CC1)Cc1ccccc1CN(C)C2=O`, the cytotoxicity at 10 µM is -2.96%.

Regarding `CC(C)n1nc(Cn2cccn2)c2c1CN(CC1CCOC1)C2` (stereo unspecified), the cytotoxicity at 10 µM was 7.13%.

Consider `CNC(=O)NC(=O)CSC(C)c1ccccc1F` (stereo unspecified), for which the cytotoxicity at 10 µM is -14.4%.

Take `CNc1ccc(CC2CCCN(C(=O)c3cnccn3)C2)nn1` (stereo unspecified): the cytotoxicity at 10 µM is -9.27%.

Regarding `CCC(CO)N(Cc1ccco1)Cc1c(C)nn(C)c1Cl` (stereo unspecified), the cytotoxicity at 10 µM was 7.4%.

Take `O=C(Nc1cccnc1)[C@H]1CN(C2CCCC2)C[C@H]2OCC[C@@H]12`: the cytotoxicity at 10 µM turned out to be 9.81%.

`Cc1cc2c(c(-c3c[nH]c(C)n3)c1)OC(CN)C2` (stereo unspecified): the cytotoxicity at 10 µM came to 4.24%.

Turning to `O=C(NCCSc1ccccc1)[C@H]1CNC[C@@H](C(=O)N2CCOCC2)C1`, the cytotoxicity at 10 µM was -3.03%.

In the case of `O=C1CCNc2ncc(-c3cccc(Cl)c3)cc2CN1C1CC1`, the cytotoxicity at 10 µM amounted to 8.55%.

With `Cc1cc(C)c(CNC(=O)NCC2Cc3ccccc3O2)c(=O)[nH]1` (stereo unspecified), the cytotoxicity at 10 µM was -5.21%.

As for `CN(C)C[C@@H]1CN(C(=O)Cc2ccc3ccccc3c2)C[C@@H]1CO`, the cytotoxicity at 10 µM was -8.4%.

As for `O=C(NCC1CC1)[C@@H]1CCO[C@@H]2CCN(Cc3ccsc3)C[C@H]21`, the cytotoxicity at 10 µM is -76.5%.

For the compound `CC(C)c1noc(OCc2cccc(C#N)c2)n1`, the cytotoxicity at 10 µM was -43.6%.

`CC(CNC(=O)c1c[nH]nn1)Oc1ccccc1Br` (stereo unspecified): the cytotoxicity at 10 µM was -0.509%.

In the case of `CN(CC(F)(F)F)C(=O)CNC(=O)N1CCCC(N(C)C)C1` (stereo unspecified), the cytotoxicity at 10 µM is -7.91%.

Turning to `COc1ccc(C(C)NCCC(N)=O)cc1F` (stereo unspecified), the cytotoxicity at 10 µM is -7.77%.

In the case of `COCCN(Cc1cnn(C)c1)C(=O)C1CCC(=O)N(C2CCCC2)C1` (stereo unspecified), the cytotoxicity at 10 µM amounted to 6.11%.

As for `COc1cccc(OCCNCc2ccccc2)c1`, the cytotoxicity at 10 µM was 10.7%.

Take `CNS(=O)(=O)Cc1cccc(CNC(=O)Nc2cn[nH]c2)c1`: the cytotoxicity at 10 µM is -11.2%.

As for `c1ccc(CCN2CCCC2c2cncc(Nc3nncs3)n2)cc1` (stereo unspecified), the cytotoxicity at 10 µM is 5.62%.

With `CCn1cc(NC(=O)C2CCN(CC(=O)NCC(C)C)CC2)cn1`, the cytotoxicity at 10 µM was -7.52%.

As for `COCCOc1ccc(NC(=O)C2CC(=O)N(CC3CC3)C2)cn1` (stereo unspecified), the cytotoxicity at 10 µM was -30.7%.

For `CC(=O)N1CCCN(C(=O)NCc2cccnc2OC(C)C)CC1`, the cytotoxicity at 10 µM is -5.5%.
